S100A4 inh HTS: inhibitors of S100A4-myosin IIA peptide binding, primary screen, biochemical, fluorescence polarization, TAMRA-MyoIIA peptide; AID 652163, 2013; inhibition, % at 10.7 µM; hit rate 0.14% among 360,000;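 active means mean inhibition of at least 70% across replicates, with every replicate also reaching that level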
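Material: S100A4 monomer protein | Medium: HEPES pH 7.2 with CaCl2, KCl, NaCl, DTT, Triton | Reagent: Labelled myosin peptide probe, 5 nM | Doses: One dose per compound | Times: 5 min incubation before reading | Benchmarks: Neutral control DMSO, positive control TFP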
CDK5 p35 inh: inhibitors of human CDK5/p35 kinase, primary screen, biochemical, single concentration; inhibition, % at 10 µM; hit rate 0.01% among 330,000; Cyclin-dependent kinase 5 (Homo sapiens) + Cyclin-dependent kinase 5 activator 1 (Homo …; Recombinant CDK5/p35, ADP-Glo luminescence, 60 min;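 active means highest replicate inhibition of at least 50% and at least 75% of replicates reaching 50%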;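 further: plate controls were DMSO neutral control for no effect and GW8510 at 10 µM for full effect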
Target sequence (Q00535 whole entry, looked up): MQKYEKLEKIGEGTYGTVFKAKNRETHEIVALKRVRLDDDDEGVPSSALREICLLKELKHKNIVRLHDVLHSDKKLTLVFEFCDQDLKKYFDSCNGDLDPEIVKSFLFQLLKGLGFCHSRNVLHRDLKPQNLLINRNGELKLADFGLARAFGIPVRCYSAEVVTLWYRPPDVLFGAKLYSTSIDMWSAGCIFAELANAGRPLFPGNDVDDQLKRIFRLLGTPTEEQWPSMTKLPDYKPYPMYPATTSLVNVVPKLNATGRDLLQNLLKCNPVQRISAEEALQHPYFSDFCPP
Target sequence (Q15078 whole entry, looked up): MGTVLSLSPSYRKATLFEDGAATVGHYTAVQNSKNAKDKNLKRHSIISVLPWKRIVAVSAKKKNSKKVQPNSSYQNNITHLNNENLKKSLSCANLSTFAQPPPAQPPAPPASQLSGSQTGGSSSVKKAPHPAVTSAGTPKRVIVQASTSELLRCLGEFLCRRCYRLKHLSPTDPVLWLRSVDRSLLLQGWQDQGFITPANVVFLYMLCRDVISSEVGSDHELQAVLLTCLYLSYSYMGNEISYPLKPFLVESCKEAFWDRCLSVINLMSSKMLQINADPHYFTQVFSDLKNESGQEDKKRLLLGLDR
CAL PDZ FP-1: CAL PDZ peptide-binding inhibitors, primary screen, biochemical, fluorescence polarization, Cer-tagged CAL PDZ, HTS; Golgi-associated PDZ and coiled-coil motif-containing protein (Homo sapiens), Q9HD26; purified CAL PDZ, TMR-peptide fluorescence polarization, 1 h; inhibition, % at 20 µM; hit rate 0.02% among 330,000; AID 504414, 2011;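 active means highest replicate inhibition of at least 40%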;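 further: plate controls were DMSO neutral control wells for no effect and unlabeled competitor peptide control wells for full effect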
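System: purified tagged CAL PDZ domain construct (CerCALP). Schedule: 1 h incubation at room temperature before polarization reading. Medium: 25 mM sodium phosphate pH 7.4, 150 mM NaCl, TCEP, IgG, Thesit. Read-out: percent inhibition from loss of millipolarization. Measured by: FP readout, S and P plane fluorescence. Probe or stimulus: fluorescent TMR peptide probe.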
CAL PDZ FP-2: untagged CAL PDZ binding inhibitors, primary screen, biochemical, fluorescence polarization, HTS. Golgi-associated PDZ and coiled-coil motif-containing protein (Homo sapiens), Q9HD26. purified CAL PDZ, TMR-peptide fluorescence polarization, 1 h. inhibition, % at 24.9 µM. hit rate 0.92% among 300,000. AID 602252, 2012;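 active means mean inhibition of at least 30% with at least half of replicates also reaching 30%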;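 further: 0% = DMSO neutral control and 100% = excess unlabeled competitor peptide PRC23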
C2C12 statin: suppressors of statin myotoxicity in C2C12 myotubes, primary screen, cell-based, single point, plate reader; rescue of ATP level, % at 7.49 µM; C2C12 myotubes + simvastatin, ATP luminescence, 48 h; scaled: DMSO 0, geranylgeraniol control 100; AID 602340, 2012; hit rate 0.78% among 330,000;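 active means mean ATP rescue above about 67%, or every replicate alone reaching that limit, limit read from the data, passing the limit was not always enough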;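 further: myotubes were challenged with 10 µM simvastatin during compound exposure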
dFosB activator: activators of delta FosB homodimer, primary screen, biochemical, fluorescence polarization, TAMRA-CDK5 oligo, single point; Protein FosB (Mus musculus), P13346; purified delta FosB; percent of positive-control signal above neutral wells; activation, % at 25 µM; hit rate 0.99% among 340,000; AID 493131, 2011;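 active means mean activation above about 17%, with every replicate also reaching it, limit read from the data, passing the limit was not always enough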
An asterisk follows results filed as active; nt = no result given. The list is not random: actives were taken first. Their share in the collection is about 2%.

SMILES	S100A4 inh HTS	CDK5 p35 inh	CAL PDZ FP-1	CAL PDZ FP-2	C2C12 statin	dFosB activator
O=C(OCC(=O)N1CCN(C(=O)c2ccco2)CC1)c1ccccc1OCc1ccc(Cl)cc1	nt	-2	-1	-3	133*	-9
COc1ccc(NC(=O)Cn2nnc(-c3ccccc3NC(=O)c3ccco3)n2)cc1	nt	1	0	-1	nt	26*
Cc1ccc(SCC(=O)Nc2ccccc2N2CCOCC2)cc1	0	1	0	48*	-4	-11
COCC(=O)Nc1ccc2c(c1)[C@@H]1C[C@@H](CC(=O)N3CCOCC3)O[C@@H](CO)[C@@H]1O2	86*	nt	nt	nt	-2	nt
O=C(C[C@@H]1C[C@@H]2c3cc(NC(=O)CC4CC4)ccc3O[C@@H]2[C@H](CO)O1)NCCN1CCCCC1	7	nt	nt	nt	7	nt
Cc1ccccc1/C=C/c1nc2ccccc2c(=O)n1Cc1ccccc1	nt	-1	-2	5	nt	-10
Cc1ccc(NC(=S)N(CCN(C)C)Cc2cc3cccc(C)c3[nH]c2=O)cc1	2	1	0	0	114*	0
CC(=O)N1N=C(c2ccc3nccnc3c2)CC1c1ccccc1 (stereo unspecified)	nt	2	-2	1	42	1
COC(=O)c1cc(S(=O)(=O)N2CCCCC2C)c[nH]1 (stereo unspecified)	1	nt	-2	7	-3	-3
Cc1c(C(=O)Oc2cccc3ccccc23)cnn1-c1ccccc1	nt	1	-2	-2	100*	-4
Cc1ccc(NC(=O)C2CCCN(S(=O)(=O)c3cnc[nH]3)C2)cc1C (stereo unspecified)	11	0	0	-2	-4	2
CCCCNC(=O)CN1C(=O)c2cccc(N)c2C1=O	5	0	-1	66*	nt	1
CC(C)Oc1cc(F)ccc1-c1cc(C(=O)Nc2ccccc2)[nH]n1	-3	nt	nt	nt	0	nt
CCOC(=O)N1CCN(c2c(N3CCN(C(=O)OCC)CC3)c(=O)c2=O)CC1	30	-1	-2	-1	4	1
COc1ccc(N(Cc2cc3ccccc3[nH]c2=O)S(=O)(=O)c2ccccc2)cc1	14	-1	-1	-3	182*	-8
Cc1ccc2c(c1)nc(NCCO)n2C	nt	1	nt	14	91*	0
O=C(NCC(=O)N(Cc1cccs1)C(C(=O)NC1CCCCC1)c1cccnc1)c1ccco1 (stereo unspecified)	nt	-1	0	nt	133*	-7
CN1CCN(C(=O)C[C@H]2C[C@H]3c4cc(NC(=O)Nc5ccc(C(F)(F)F)cc5)ccc4O[C@H]3[C@H](CO)O2)CC1	17	nt	nt	nt	7	nt
COc1ccc(C(=O)NC2CC3CCCC(C2)N3Cc2ccccc2)cc1 (stereo unspecified)	4	0	-22	-4	-4	-5
N#CCc1ccc(OC(=O)Nc2ccccc2)cc1	-8	0	nt	114*	5	7
O=C(c1ccc(CN2CCOCC2)cc1)N1CCN(c2cccc(Cl)c2)CC1	nt	1	-3	8	103*	-8
COC(=O)c1c(NC(=O)COC(=O)c2ccc(Cl)nc2)sc(C)c1C	-3	2	-2	2	4	-5
CCC(=O)N1CC2(C1)[C@@H](c1ccc(-c3ccc(F)cc3)cc1)[C@H](CO)N2S(C)(=O)=O	-1	nt	nt	nt	nt	nt
CN(/N=C/c1ccccc1Cl)c1ncc(Cl)cc1C(F)(F)F	-1	0	1	44*	-3	2
Cc1c(Cl)cccc1NC(=O)CNC(=O)Cc1n[nH]c(=O)c2ccccc12	-15	1	0	-2	110*	5
SMILES	S100A4 inh HTS	CDK5 p35 inh	CAL PDZ FP-1	CAL PDZ FP-2	C2C12 statin	dFosB activator
COc1ccc([C@H]2/C=C\CN(S(=O)(=O)c3cccc4cccnc34)[C@@H](C)C(=O)N2Cc2ccc(F)cc2)cc1	-1	0	-3	0	-14	-15
O=C(c1cccc(Cl)c1)N1CCC(C(=O)N2CCN(Cc3ccccc3)CC2)CC1	2	1	0	45*	4	1
Nc1cc2c(cc1Cl)N(Cc1ccccc1)C(=O)CO2	4	1	-1	12	4	-2
CNc1snc(C)c1C(=O)OCC(=O)c1ccc(Cl)cc1	0	2	-1	-2	-14	-12
C=C(C)C1CC=C(C)/C(=N/NC(=O)c2ccc(NC(=O)CC)cc2)C1 (stereo unspecified)	-2	0	-2	nt	119*	1
Cc1ccc(-n2nnnc2SCC(=O)N2CCCCC2)cc1	nt	2	0	-2	-1	2
S=C(Nc1cccnc1)NC1CC2CCC1C2 (stereo unspecified)	3	1	0	38*	-12	-2
CCn1c(SCC(=O)c2ccc(OC)cc2)nnc1C(C)NC(=O)c1ccc(OC)cc1 (stereo unspecified)	nt	1	-2	-5	76*	2
Cc1ccccc1NC(=O)c1ccc(C)c(S(=O)(=O)Nc2ccccn2)c1	1	2	-1	nt	97*	-3
CCCCNCc1cc(OC)c(OCC(N)=O)cc1Br	nt	2	-1	1	15	1
Cc1cccc(NC(=O)COC(=O)c2cc(C)oc2C)c1	2	1	nt	-5	0	3
Cc1nn(CC(=O)NCCc2ccccc2)c(=O)c2cccn12	5	1	-3	46*	-7	-7
CC(=O)c1ccc2c(c1)Nc1ccccc1S2	nt	0	0	-1	nt	-3
COc1ccc(-c2cc3c(=O)n(CC(=O)NCc4ccc(Cl)cc4)ncn3n2)cc1	-2	0	-1	nt	-3	0
Cc1nn(C(C)(C)C)c(OC(=O)c2ccco2)c1Sc1ccccc1	nt	-4	nt	141*	nt	-6
CC(=O)Nc1ccccc1NC(=O)c1ccccc1-c1ccccc1	1	3	1	-2	3	-7
C[C@@H]1CCCCO[C@H](CN(C)S(=O)(=O)c2ccc(F)cc2)[C@@H](C)CN([C@H](C)CO)C(=O)c2cc(NS(C)(=O)=O)ccc2O1	1	nt	nt	nt	-4	nt
C#Cc1ccc(CN2CCCC(C(=O)Nc3ccccc3Oc3cccnc3)C2)cc1 (stereo unspecified)	-2	0	-3	-1	91*	-8

Assay outcomes as filed in PubChem.
